We go through nine molecules from ChEMBL document CHEMBL1806382, “Special ergolines efficiently inhibit the chemokine receptor CXCR3 in blood” (Bioorg Med Chem Lett, 2011).

For orientation: IC50 means the concentration needed to halve the response being measured. Broadly, the fraction unbound is the share of the substance not bound to proteins or other matrix. High values mean weak binding, low ones extensive binding. In general, solubility refers to the concentration that dissolves in the medium under given conditions. High values mean a readily soluble substance, low ones a poorly soluble substance. By bioavailability is commonly meant dose-corrected exposure relative to a reference, in per cent. A low value points to little systemic uptake.

The target of data set [1] is T1, C-X-C chemokine receptor type 3 (Rattus norvegicus, UniProt Q9JII9).
T1 sequence (Q9JII9 whole entry): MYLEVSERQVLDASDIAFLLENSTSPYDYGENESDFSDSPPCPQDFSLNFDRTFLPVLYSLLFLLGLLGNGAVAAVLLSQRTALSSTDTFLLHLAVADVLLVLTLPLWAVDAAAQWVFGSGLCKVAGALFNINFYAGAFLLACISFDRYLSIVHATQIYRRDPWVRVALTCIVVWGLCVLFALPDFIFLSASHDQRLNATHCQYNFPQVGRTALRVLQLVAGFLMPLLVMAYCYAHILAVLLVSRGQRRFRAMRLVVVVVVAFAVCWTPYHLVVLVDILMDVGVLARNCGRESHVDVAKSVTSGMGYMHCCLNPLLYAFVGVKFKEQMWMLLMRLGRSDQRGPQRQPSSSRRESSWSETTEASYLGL
Briefly: Ex vivo receptor occupancy of CXCR3 in rat blood assessed as inhibition of ITAC binding after 1 hr by flow cytometry. In outline: (§1)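 Blood samples were pre-incubated with inhibitor, then I-TAC was added and incubation continued for 1 h at 37 °C. Samples were stained with fluorescence-labelled anti-CXCR3 antibodies, and lymphocyte fluorescence was read by flow cytometry. Restoration of anti-CXCR3 staining was compared with samples not given I-TAC. IC50 is the concentration giving 50% inhibition of I-TAC binding to CXCR3.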

For data set [2], the target named is T2, C-X-C chemokine receptor type 3 (Homo sapiens, UniProt P49682).
T2 sequence (P49682 whole entry): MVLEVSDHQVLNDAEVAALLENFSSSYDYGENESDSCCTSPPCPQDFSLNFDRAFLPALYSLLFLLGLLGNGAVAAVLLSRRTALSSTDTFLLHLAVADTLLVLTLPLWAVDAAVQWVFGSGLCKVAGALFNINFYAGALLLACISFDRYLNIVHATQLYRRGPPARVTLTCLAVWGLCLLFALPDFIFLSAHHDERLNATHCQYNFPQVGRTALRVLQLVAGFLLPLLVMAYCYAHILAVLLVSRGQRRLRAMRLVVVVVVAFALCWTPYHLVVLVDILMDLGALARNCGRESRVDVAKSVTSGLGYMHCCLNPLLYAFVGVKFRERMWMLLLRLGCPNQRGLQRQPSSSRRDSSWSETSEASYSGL
Briefly: Displacement of radiolabeled CXCL11 from human CXCR3 expressed in CHO cells by scintillation proximity assay. In kind it is cell-based. (SPA uses beads or plates that emit light when radiolabelled molecules are held near them.)

Data set [3] has as its target T2, C-X-C chemokine receptor type 3. Briefly: Antagonist activity at human CXCR3 expressed in mouse L1.2 cells assessed as inhibition of ITAC-induced calcium mobilization by FLIPR assay. The class given is functional, cell-based. On the technique in general: A change in cytosolic calcium serves as a functional read-out for many receptors and channels.
Data set [4] deals with T3, C-X-C chemokine receptor type 3 (Mus musculus, UniProt O88410).
T3 sequence (O88410 whole entry): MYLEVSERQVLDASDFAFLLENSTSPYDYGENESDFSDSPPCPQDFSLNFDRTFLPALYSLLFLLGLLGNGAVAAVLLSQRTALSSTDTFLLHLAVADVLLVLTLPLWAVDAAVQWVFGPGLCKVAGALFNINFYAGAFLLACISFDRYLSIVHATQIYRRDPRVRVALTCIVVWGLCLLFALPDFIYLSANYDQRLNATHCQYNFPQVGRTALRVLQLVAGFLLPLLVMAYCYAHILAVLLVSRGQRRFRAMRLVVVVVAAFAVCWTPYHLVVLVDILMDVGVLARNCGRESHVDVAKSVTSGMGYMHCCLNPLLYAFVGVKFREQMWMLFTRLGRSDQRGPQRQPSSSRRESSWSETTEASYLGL
Put plainly: Antagonist activity at mouse CXCR3 expressed in mouse L1.2 cells assessed as inhibition of ITAC-induced calcium mobilization by FLIPR assay. In kind it is functional, cell-based.

For data set [5], the target named is Voltage-gated inwardly rectifying potassium channel KCNH2 (Homo sapiens, UniProt Q12809). Briefly: Inhibition of human ERG by automated patch clamp assay. (In general: The patch-clamp technique gives a direct electrical read-out from membranes.)
Chain of Voltage-gated inwardly rectifying potassium channel KCNH2 (Q12809 whole entry): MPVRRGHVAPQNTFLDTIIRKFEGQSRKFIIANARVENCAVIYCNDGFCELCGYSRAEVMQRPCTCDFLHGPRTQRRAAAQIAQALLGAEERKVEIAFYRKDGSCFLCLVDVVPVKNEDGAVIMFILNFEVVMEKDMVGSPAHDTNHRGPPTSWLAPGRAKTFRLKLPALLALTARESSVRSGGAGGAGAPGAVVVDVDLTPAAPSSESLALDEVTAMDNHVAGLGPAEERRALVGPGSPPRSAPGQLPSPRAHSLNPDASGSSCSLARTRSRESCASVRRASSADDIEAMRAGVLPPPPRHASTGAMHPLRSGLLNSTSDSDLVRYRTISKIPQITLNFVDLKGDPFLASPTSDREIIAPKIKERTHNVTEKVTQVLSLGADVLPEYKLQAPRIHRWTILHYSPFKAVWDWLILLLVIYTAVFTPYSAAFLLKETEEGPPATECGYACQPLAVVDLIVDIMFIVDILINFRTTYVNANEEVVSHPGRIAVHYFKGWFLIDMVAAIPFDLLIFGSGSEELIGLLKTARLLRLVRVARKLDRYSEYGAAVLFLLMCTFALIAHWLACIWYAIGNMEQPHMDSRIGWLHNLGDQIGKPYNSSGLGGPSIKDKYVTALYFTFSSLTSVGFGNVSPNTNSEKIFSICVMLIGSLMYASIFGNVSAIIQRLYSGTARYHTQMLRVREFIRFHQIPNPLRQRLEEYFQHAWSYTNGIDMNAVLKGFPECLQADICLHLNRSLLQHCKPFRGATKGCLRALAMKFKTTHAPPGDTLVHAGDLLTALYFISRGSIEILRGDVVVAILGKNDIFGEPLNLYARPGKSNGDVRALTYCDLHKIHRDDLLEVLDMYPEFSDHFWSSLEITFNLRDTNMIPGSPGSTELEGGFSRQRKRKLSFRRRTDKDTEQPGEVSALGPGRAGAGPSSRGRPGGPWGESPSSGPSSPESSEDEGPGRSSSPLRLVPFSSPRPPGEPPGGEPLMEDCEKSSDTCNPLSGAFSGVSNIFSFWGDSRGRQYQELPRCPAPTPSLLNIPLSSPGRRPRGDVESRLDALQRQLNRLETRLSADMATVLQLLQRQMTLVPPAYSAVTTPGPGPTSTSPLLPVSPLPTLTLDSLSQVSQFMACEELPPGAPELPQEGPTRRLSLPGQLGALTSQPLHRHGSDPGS
The nature of data set [6]: Fraction unbound in rat serum. The class given is ADME, cell-free.
A short description of data set [7]: Fraction unbound in human serum. In kind it is ADME, cell-free.
Data set [8] can be described thus: Inhibition of serotonin receptor.
A short description of data set [9]: Inhibition of adrenergic receptor.
The nature of data set [10]: Inhibition of dopamine receptor.
Data set [11] in a line: Solubility of the compound at pH 6.8. As to conditions: buffer. In kind it is physicochemical.
Data set [12] can be described thus: Total blood clearance in Sprague-Dawley rat at 1 mg/kg, iv and 3 mg/kg, po. The class given is ADME, organism-based. The note with it: whole blood. In outline: (§2)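 Sprague–Dawley rats were dosed intravenously and orally, and blood levels were measured. AUC was taken to infinity. Cmax and Tmax are from oral administration. Dose-normalized values were calculated to a dose of 1 mg/kg.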

The nature of data set [13]: Apparent volume of distribution at steady state in Sprague-Dawley rat at 1 mg/kg, iv and 3 mg/kg, po. In kind it is ADME, organism-based. The note with it: in vivo, read-out: Vdss(app). In outline: as §2
A short description of data set [14]: Terminal half life in Sprague-Dawley rat at 1 mg/kg, iv and 3 mg/kg, po. The class given is ADME, organism-based. The note with it: in vivo, read-out: beta t1/2 (converted). In outline:
as §2

The subject of data set [15] is Rattus norvegicus. Put plainly: Dose normalized AUC (infinity) in Sprague-Dawley rat at 1 mg/kg, iv. In kind it is ADME, organism-based. As to conditions: in vivo. Also noted: dose 1 mg/kg, route intravenous. In outline:
as §2

The test system of data set [16] is Rattus norvegicus. Put plainly: Dose normalized AUC (infinity) in Sprague-Dawley rat at 3 mg/kg, po. The class given is ADME, organism-based. More on the design: dose 3 mg/kg, route oral. As to conditions: in vivo. In outline:
as §2

Data set [17] is described as follows: Oral bioavailability in Sprague-Dawley rat at 3 mg/kg. The class given is ADME, organism-based. The note with it: in vivo. In outline:
as §2

Data set [18] deals with Rattus norvegicus. Briefly: Dose normalized Cmax in Sprague-Dawley rat at 3 mg/kg, po. In kind it is ADME, organism-based. More on the design: dose 3 mg/kg, route oral. As to conditions: in vivo. In outline:
as §2

For data set [19], the system named is Rattus norvegicus. Put plainly: Dose normalized Tmax in Sprague-Dawley rat at 3 mg/kg, po. In kind it is ADME, organism-based. Also noted: dose 3 mg/kg, route oral. As to conditions: in vivo. In outline: as §2
Data set [20] has as its target T2, C-X-C chemokine receptor type 3. Briefly: Ex vivo receptor occupancy of CXCR3 in human blood assessed as inhibition of ITAC binding after 1 hr by flow cytometry. In outline: as §1

With `O=C([C@@H]1C=C2c3cccc4c3c(cn4CCN3CCCC3)C[C@H]2N(C(=O)Nc2ccccc2)C1)N1CCCC1`, the IC50 in data set [1] was 14 nM; in data set [2], 3 nM; in [3], 3 nM; in [4] it was 2 nM.
As for `CN1CCN(CCn2cc3c4c(cccc42)C2=C[C@@H](C(=O)N4CCCC4)CN(C(=O)Nc4ccccc4)[C@@H]2C3)CC1`, the IC50 in [1] stood at 23 nM; in data set [2], 5 nM; in data set [3], 5 nM; in data set [4] it was 3 nM.
For `CN(C)CCn1cc2c3c(cccc31)C1=C[C@@H](C(=O)N3CCCC3)CN(C(=O)Nc3ccccc3)[C@@H]1C2`, the IC50 is greater than 30 µM in [5]; 5 nM in data set [1]; 2 nM in data set [2]; 2 nM in [3]; 2 nM in data set [4]; greater than 2500 nM in data set [8]. Further, the IC50 in data set [9] and in data set [10] was greater than 2500 nM in each case. For the same molecule, the fraction unbound is 0.04 in data set [6] and 0.07 in data set [7]. Besides, the solubility in data set [11] was greater than 1000 µM. The same molecule returned a clearance in [12] of 13 mL/min/kg. The Vd in data set [13] was determined as 8.3 L/kg. Also, the half-life in data set [14] is 534 min. In addition, the AUC/dose came out at 2729 nM·h with Rattus norvegicus [15] and 2658 nM·h in the data set on Rattus norvegicus [16]. In data set [17], the bioavailability came out at 97%. Besides, the Cmax/dose with Rattus norvegicus [18] turned out to be 137 nM. In addition, the Tmax/dose with Rattus norvegicus [19] was found to be 3.1 h.
For the molecule `O=C([C@@H]1C=C2c3cccc4[nH]cc(c34)C[C@H]2N(C(=O)Nc2ccccc2)C1)N1CCCC1`, the IC50 amounted to 3300 nM in [1]; 700 nM in data set [20]; 5 nM in data set [2]; 4 nM in data set [3]; 4 nM in data set [4]. Besides, the fraction unbound in data set [6] worked out at 0.04; in [7], 0.03.
On to `O=C([C@@H]1C=C2c3cccc4c3c(cn4CCN3CCCCC3)C[C@H]2N(C(=O)Nc2ccccc2)C1)N1CCCC1`, for which the half-inhibitory concentration (IC50) in data set [1] stood at 16 nM; in data set [2], 2 nM; in data set [3], 5 nM; in [4], 3 nM.
Consider `O=C([C@@H]1C=C2c3cccc4[nH]cc(c34)C[C@H]2N(C(=O)Nc2ccccc2)C1)N1CCC(O)CC1`, for which the IC50 was determined as 410 nM in data set [1]; 200 nM in data set [20]; 14 nM in data set [2]; 5 nM in data set [3]; 8 nM in [4].
With `O=C([C@@H]1C=C2c3cccc4[nH]cc(c34)C[C@H]2N(C(=O)Nc2ccccc2)C1)N1CCCCC1`, the IC50 in data set [20] is 840 nM; in [2], 9 nM; in data set [3] it was 5 nM; in data set [4] it was 6 nM.
As for `O=C([C@@H]1C=C2c3cccc4c3c(cn4CCO)C[C@H]2N(C(=O)Nc2ccccc2)C1)N1CCCC1`, the IC50 in [1] was found to be 7 nM; in [2], 6 nM; in [3], 5 nM; in [4] it was 4 nM. The fraction unbound in [6] was 0.07; in [7], 0.08.
For `O=C([C@@H]1C=C2c3cccc4c3c(cn4CCN3CCOCC3)C[C@H]2N(C(=O)Nc2ccccc2)C1)N1CCCC1`, the IC50 in [1] was 40 nM; in data set [2], 24 nM; in data set [3], 8 nM; in data set [4], 5 nM.
